{
  "source": "ChEMBL document CHEMBL4819122",
  "about": "“Novel 4-(piperazin-1-yl)quinolin-2(1H)-one bearing thiazoles with antiproliferative activity through VEGFR-2-TK inhibition” (Bioorg Med Chem, 2021)",
  "key": {"[1]": {"tested_on": "MDA-MB-435", "experiment": "Cytotoxicity against human MDA-MB-435 assessed as growth inhibition at 10 uM by NCI protocol relative to control", "format": "functional, cell-based", "outline": "(§1)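 Run by NCI as a single-dose screen at 10 μM across the sixty-cell-line panel, which covers nine human tumour tissue types. The read-out is percent growth inhibition of treated cells relative to untreated cells.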"}, "[2]": {"tested_on": "RPMI-8226", "experiment": "Cytotoxicity against human RPMI-8226 assessed as growth inhibition at 10 uM by NCI protocol relative to control", "format": "functional", "conditions": "read-out: GI", "outline": "as §1"}, "[3]": {"tested_on": "EKVX", "experiment": "Cytotoxicity against human EKVX assessed as growth inhibition at 10 uM by NCI protocol relative to control", "format": "functional", "conditions": "read-out: GI", "outline": "as §1"}, "[4]": {"tested_on": "HT-29", "experiment": "Cytotoxicity against human HT29 assessed as growth inhibition at 10 uM by NCI protocol relative to control", "format": "functional", "conditions": "read-out: GI", "outline": "as §1"}, "[5]": {"tested_on": "BT-549", "experiment": "Cytotoxicity against human BT-549 assessed as growth inhibition at 10 uM by NCI protocol relative to control", "format": "functional", "conditions": "read-out: GI", "outline": "as §1"}, "[6]": {"tested_on": "PC-3", "experiment": "Cytotoxicity against human PC3 assessed as growth inhibition at 10 uM by NCI protocol relative to control", "format": "functional", "conditions": "read-out: GI", "outline": "as §1"}, "[7]": {"tested_on": "NCI-H23", "experiment": "Cytotoxicity against human NCI-H23 assessed as growth inhibition at 10 uM by NCI protocol relative to control", "format": "functional", "conditions": "read-out: GI", "outline": "as §1"}, "[8]": {"tested_on": "U-251", "experiment": "Cytotoxicity against human U251 assessed as growth inhibition at 10 uM by NCI protocol relative to control", "format": "functional", "conditions": "read-out: GI", "outline": "(§2)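 Run by the NCI under its standard protocol: one dose of 10 μM against a sixty-line panel from nine human tumour tissues. Result given as percent growth inhibition of treated cells relative to untreated cells.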"}, "[9]": {"tested_on": "LOX IMVI", "experiment": "Cytotoxicity against human LOX IMVI assessed as growth inhibition at 10 uM by NCI protocol relative to control", "format": "functional", "conditions": "read-out: GI", "outline": "as §1"}, "[10]": {"tested_on": "HCC 2998", "experiment": "Cytotoxicity against human HCC-2998 assessed as growth inhibition at 10 uM by NCI protocol relative to control", "format": "functional", "conditions": "read-out: GI", "outline": "as §1"}, "[11]": {"tested_on": "MDA-MB-231", "experiment": "Cytotoxicity against human MDA-MB-231 assessed as growth inhibition at 10 uM by NCI protocol relative to control", "format": "functional", "conditions": "read-out: GI", "outline": "as §1"}, "[12]": {"tested_on": "A498", "experiment": "Cytotoxicity against human A498 assessed as growth inhibition at 10 uM by NCI protocol relative to control", "format": "functional", "conditions": "read-out: GI", "outline": "as §1"}, "[13]": {"tested_on": "SNB-75", "experiment": "Cytotoxicity against human SNB-75 assessed as growth inhibition at 10 uM by NCI protocol relative to control", "format": "functional", "conditions": "read-out: GI", "outline": "as §2"}, "[14]": {"tested_on": "SNB-19", "experiment": "Cytotoxicity against human SNB-19 assessed as growth inhibition at 10 uM by NCI protocol relative to control", "format": "functional", "conditions": "read-out: GI", "outline": "as §2"}, "[15]": {"tested_on": "SN12C", "experiment": "Cytotoxicity against human SN12C assessed as growth inhibition at 10 uM by NCI protocol relative to control", "format": "functional", "conditions": "read-out: GI", "outline": "as §2"}, "[16]": {"tested_on": "Malme-3M", "experiment": "Cytotoxicity against human MALME-3M assessed as growth inhibition at 10 uM by NCI protocol relative to control", "format": "functional", "conditions": "read-out: GI", "outline": "as §1"}, "[17]": {"tested_on": "NCI-H522", "experiment": "Cytotoxicity against human NCI-H522 assessed as growth inhibition at 10 uM by NCI protocol relative to control", "format": "functional", "conditions": "read-out: GI", "outline": "as §1"}, "[18]": {"tested_on": "SK-OV-3", "experiment": "Cytotoxicity against human SK-OV-3 assessed as growth inhibition at 10 uM by NCI protocol relative to control", "format": "functional", "conditions": "read-out: GI", "outline": "as §1"}, "[19]": {"tested_on": "UACC-257", "experiment": "Cytotoxicity against human UACC-257 assessed as growth inhibition at 10 uM by NCI protocol relative to control", "format": "functional", "conditions": "read-out: GI", "outline": "as §2"}, "[20]": {"tested_on": "HCT-116", "experiment": "Cytotoxicity against human HCT-116 assessed as growth inhibition at 10 uM by NCI protocol relative to control", "format": "functional", "conditions": "read-out: GI", "outline": "as §1"}, "[21]": {"tested_on": "UACC-62", "experiment": "Cytotoxicity against human UACC-62 assessed as growth inhibition at 10 uM by NCI protocol relative to control", "format": "functional", "conditions": "read-out: GI", "outline": "as §2"}, "[22]": {"tested_on": "UO-31", "experiment": "Cytotoxicity against human UO31 assessed as growth inhibition at 10 uM by NCI protocol relative to control", "format": "functional", "conditions": "read-out: GI", "outline": "as §2"}, "[23]": {"tested_on": "T47D", "experiment": "Cytotoxicity against human T-47D assessed as growth inhibition at 10 uM by NCI protocol relative to control", "format": "functional", "conditions": "read-out: GI", "outline": "as §2"}, "[24]": {"tested_on": "CAKI-1", "experiment": "Cytotoxicity against human Caki1 assessed as growth inhibition at 10 uM by NCI protocol relative to control", "format": "functional", "conditions": "read-out: GI", "outline": "as §1"}, "[25]": {"tested_on": "786-0", "experiment": "Cytotoxicity against human 786-0 assessed as growth inhibition at 10 uM by NCI protocol relative to control", "format": "functional", "conditions": "read-out: GI", "outline": "as §1"}, "[26]": {"tested_on": "NCI-H322M", "experiment": "Cytotoxicity against human NCI-H322M assessed as growth inhibition at 10 uM by NCI protocol relative to control", "format": "functional", "conditions": "read-out: GI", "outline": "as §1"}, "[27]": {"tested_on": "IGROV-1", "experiment": "Cytotoxicity against human IGROVI assessed as growth inhibition at 10 uM by NCI protocol relative to control", "format": "functional", "conditions": "read-out: GI", "outline": "as §1"}},
  "note": "Calls of active or inactive are those of the source. No cut-off for these calls is given here.",
  "data": [
    {"molecule": "COc1ccc(-c2csc(NC(=O)CN3CCN(c4cc(=O)[nH]c5ccc(F)cc45)CC3)n2)cc1", "values": [
      {"measurement": "growth inhibition (GI)", "setting": "[1]", "result": "inactive"},
      {"measurement": "inhibition of growth at 10 µM", "setting": "[2]", "result": 40.9, "unit": "%"},
      {"measurement": "inhibition of growth at 10 µM", "setting": "[3]", "result": 24.9, "unit": "%"},
      {"measurement": "inhibition of growth at 10 µM", "setting": "[4]", "result": 22.1, "unit": "%"},
      {"measurement": "inhibition of growth at 10 µM", "setting": "[5]", "result": 18.6, "unit": "%"},
      {"measurement": "inhibition of growth at 10 µM", "setting": "[6]", "result": 35.8, "unit": "%"},
      {"measurement": "inhibition of growth at 10 µM", "setting": "[7]", "result": 16.6, "unit": "%"},
      {"measurement": "inhibition of growth at 10 µM", "setting": "[8]", "result": 30.3, "unit": "%"},
      {"measurement": "inhibition of growth at 10 µM", "setting": "[9]", "result": 20.8, "unit": "%"},
      {"measurement": "inhibition of growth at 10 µM", "setting": "[10]", "result": 15.8, "unit": "%"},
      {"measurement": "inhibition of growth at 10 µM", "setting": "[11]", "result": 24.5, "unit": "%"},
      {"measurement": "inhibition of growth at 10 µM", "setting": "[12]", "result": 49.9, "unit": "%"},
      {"measurement": "inhibition of growth at 10 µM", "setting": "[13]", "result": 23.9, "unit": "%"},
      {"measurement": "inhibition of growth at 10 µM", "setting": "[14]", "result": 15.3, "unit": "%"},
      {"measurement": "inhibition of growth at 10 µM", "setting": "[15]", "result": 29.1, "unit": "%"},
      {"measurement": "inhibition of growth at 10 µM", "setting": "[16]", "result": 33.6, "unit": "%"},
      {"measurement": "inhibition of growth at 10 µM", "setting": "[17]", "result": 21.6, "unit": "%"},
      {"measurement": "inhibition of growth at 10 µM", "setting": "[18]", "result": 10.4, "unit": "%"},
      {"measurement": "inhibition of growth at 10 µM", "setting": "[19]", "result": 14.5, "unit": "%"},
      {"measurement": "inhibition of growth at 10 µM", "setting": "[20]", "result": 15.9, "unit": "%"},
      {"measurement": "inhibition of growth at 10 µM", "setting": "[21]", "result": 28.1, "unit": "%"},
      {"measurement": "inhibition of growth at 10 µM", "setting": "[22]", "result": 24.9, "unit": "%"},
      {"measurement": "inhibition of growth at 10 µM", "setting": "[23]", "result": 69.2, "unit": "%"},
      {"measurement": "inhibition of growth at 10 µM", "setting": "[24]", "result": 46.8, "unit": "%"},
      {"measurement": "inhibition of growth at 10 µM", "setting": "[25]", "result": 19.3, "unit": "%"},
      {"measurement": "inhibition of growth at 10 µM", "setting": "[26]", "result": 12.6, "unit": "%"},
      {"measurement": "inhibition of growth at 10 µM", "setting": "[27]", "result": 45.6, "unit": "%"}
    ]}
  ]
}
